Screens as filed in PubChem.
ZTA counter – ZTA (EBV) inhibition in EBNA-1 counter-screen; P03206; ZTA-DNA binding, fluorescence polarization; inhibition, % at 11 µM; actives 0.15% (n = 320,000); in the data active = inhibition above about 33%
Target sequence (P03206 whole entry, looked up): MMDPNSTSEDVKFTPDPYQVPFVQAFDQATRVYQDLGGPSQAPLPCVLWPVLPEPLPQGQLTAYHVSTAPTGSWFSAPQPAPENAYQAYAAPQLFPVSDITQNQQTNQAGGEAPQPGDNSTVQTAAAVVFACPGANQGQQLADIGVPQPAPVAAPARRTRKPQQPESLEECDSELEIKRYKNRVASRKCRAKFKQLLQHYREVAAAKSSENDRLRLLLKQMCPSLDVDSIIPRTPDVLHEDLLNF
ALR H2O2 inh – inhibitors of human ALR sulfhydryl oxidase, primary screen, biochemical, H2O2 detection, HRP-luminol luminescence, single point; actives 3.8% (n = 290,000); purified ALR, DTT oxidation; FAD-linked sulfhydryl oxidase ALR (Homo sapiens), P55789; inhibition, % (concentration not given with the values);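 active = mean replicate inhibition above about 79%, with every replicate also reaching it, limit read from the data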
Target sequence (P55789 whole entry, looked up): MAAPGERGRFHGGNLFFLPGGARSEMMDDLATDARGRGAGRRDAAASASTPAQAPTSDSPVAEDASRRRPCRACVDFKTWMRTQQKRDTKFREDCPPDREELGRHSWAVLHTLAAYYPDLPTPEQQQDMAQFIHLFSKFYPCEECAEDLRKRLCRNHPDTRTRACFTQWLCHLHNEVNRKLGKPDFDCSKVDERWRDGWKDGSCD
HCV NS3 hel inh – inhibitors of HCV NS3 helicase, primary screen, biochemical, Cy5 molecular beacon fluorescence; Hepatitis C virus NS3 helicase; NS3 helicase DNA unwinding; inhibition, % at 10.9 µM; actives 0.56% (n = 290,000); AID 1800, 2009;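 active = inhibition above the mean of all tested compounds plus 3 SD, set per campaign, cut at about 35% in these data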
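Control set: DMSO versus 110 µM thioflavine S; Material: NS3 helicase fragment of HCV; Measured by: Cy5 fluorescence at 0 and 60 min, beacon hairpin quenching; Read-out basis: percent inhibition from t60/t0 fluorescence ratio; Times: reaction time 60 min, 25 °C; Repeats: single replicate; Compound dosing: single dose, 10.9 µM nominal final, DMSO 0.8% final.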
EBNA-1 inhibitor – EBNA-1 DNA-binding inhibitors, primary screen, biochemical, fluorescence polarization | inhibition, % at 14.8 µM | actives 0.34% (n = 300,000); in the data active = inhibition above about 28%
PfM18AAP inh – PfM18AAP inhibitors, malaria aminopeptidase, primary screen, biochemical, QFRET, recombinant enzyme; H-Glu-NHMec fluorogenic cleavage; inhibition, % at 7.35 µM; actives 1.2% (n = 290,000);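 active = inhibition above the campaign mean inhibition over all tested compounds plus 3 SD, cut at about 28% in these data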
core dimer inh – inhibitors of HCV core protein dimerization, primary screen, biochemical, TR-FRET, high-throughput. TR-FRET GST/Flag-core106 dimerization, 1536-well. inhibition, % at 5 µM. actives 0.33% (n = 300,000);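 active = inhibition above the mean of all tested compounds plus 3 SD, set per screening campaign, cut at about 45% in these data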
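System: GST/Flag-tagged HCV core106 proteins. Incubation: compound-protein-antibody incubation 4 h at 22.5 °C. Technique: HTRF with 340 nm excitation, 617/671 nm emission. Medium: KF-containing HEPES buffer, pH 7.45, DTT, CHAPS, BSA. Read-out: inhibition (%) from 671 over 617 nm ratio. Also added: Eu(K)-anti-GST 90 ng/mL plus XL665-anti-Flag 1 µg/mL.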
Large screens that a line does not name were inactive. This is a sample that favours compounds with a hit; in the whole collection about 5.2% have one here.

O=C(COC(=O)CCOc1ccccc1)NCc1ccco1	core dimer inh 62
O=C(CSc1ccccn1)N1CCCC(Nc2ccc(F)c(F)c2)C1 (stereo not given)	none
N#C/C(=C\c1ccc(O)cc1)C(=O)N1CCCC1	ALR H2O2 inh 81
CN(CCOc1ccc(Cl)cc1)C(=O)CN1C(=O)NC2(CCCCC2)C1=O	none (no result: HCV NS3 hel inh, PfM18AAP inh)
Cc1sc(NC(=O)c2ccccc2)c(C(=O)c2ccccc2)c1C	PfM18AAP inh 32
CC(C(=O)Nc1ccc(N2CCOCC2)cc1)N1C(=O)NC(C)(C)C1=O (stereo not given)	none (no result: HCV NS3 hel inh, EBNA-1 inhibitor, PfM18AAP inh, core dimer inh)
CCn1c(C(=O)O)c(CC(=O)Nc2ccc(Br)cc2C)c2ccccc21	none
O=C(Nc1ccn(Cc2c(F)c(F)cc(F)c2F)n1)c1ccc(COc2ccccc2Cl)cc1	none
COc1cc(/C=C2\SC(=S)N(NS(=O)(=O)c3ccc(C)cc3)C2=O)ccc1O	ALR H2O2 inh 99.2
COc1cc(CCC(=O)N2CCN(S(=O)(=O)c3ccc(C)cc3)CC2)cc(OC)c1OC	none (no result: ALR H2O2 inh, HCV NS3 hel inh, EBNA-1 inhibitor, PfM18AAP inh, core dimer inh)
O=C(NNC(=O)c1cccs1)c1ccc(Br)cc1	none (no result: ALR H2O2 inh)
CC(OC(=O)c1ccc(Br)o1)C(=O)NCC1CCCCC1 (stereo not given)	none (no result: ZTA counter, HCV NS3 hel inh, EBNA-1 inhibitor, PfM18AAP inh, core dimer inh)
CCN1CCN(C(=O)c2cc(S(=O)(=O)Nc3ccc(S(C)(=O)=O)cc3)ccc2Cl)CC1	none
CSc1nc2ccc(S(=O)(=O)Nc3c(C)n(C)n(-c4ccccc4)c3=O)cc2s1	ALR H2O2 inh 98.8
COc1cc(-c2nc3cnccn3c2Nc2ccc3c(c2)OCCO3)ccc1O	ALR H2O2 inh 99
O=C(NC1CCCN(Cc2ccc(Cl)cc2)C1)c1ccoc1 (stereo not given)	none
CC(Nc1ccc2c(c1)OCCO2)C(=O)N1c2ccccc2CC1C (stereo not given)	ALR H2O2 inh 98.5
O=C(CCCCCN1C(=O)[C@@H]2Cc3ccccc3CN2C1=O)Nc1cccc(F)c1	none
N#C/C(=C\c1ccc(C#N)cc1)C(=O)N1CCCC1	none
COc1ccc(OC)c(/C=C/C(=O)N2CCN(S(=O)(=O)c3ccc(C)cc3C)CC2)c1	none (no result: ALR H2O2 inh, HCV NS3 hel inh, EBNA-1 inhibitor, PfM18AAP inh, core dimer inh)
CCOC(=O)c1ccc(N2C(=O)CC(NNC(=O)c3ccc(Br)s3)C2=O)cc1 (stereo not given)	none
COC(=O)C1CSC(C(=O)OC)N1C(=O)CN1CCN(c2ccccc2)CC1 (stereo not given)	ALR H2O2 inh 91.2
CCC1(CC)NC(=O)N(CC(=O)Nc2sc3c(c2C(N)=O)CCC3)C1=O	core dimer inh 83
Cc1ccc(NC(=O)COc2cccc(-n3cnnn3)c2)cc1[N+](=O)[O-]	none (no result: ALR H2O2 inh)
O=S(=O)(O)c1ccc(N2N=C(c3ccccc3)CC2c2ccccc2)cc1 (stereo not given)	ALR H2O2 inh 99
COC(=O)Cc1ccc(NC(=O)c2ccc3c(c2)C(=O)N(Cc2ccco2)C3=O)cc1	none
COc1ccccc1CN(C)C(=O)C1COc2ccccc2O1 (stereo not given)	ALR H2O2 inh 100
O=C(NCCCn1ccnc1)C(=O)NCC(c1ccco1)N1CCN(c2ccc(F)cc2)CC1 (stereo not given)	ALR H2O2 inh 98
N#C/C(=C(/O)c1ccc(Cl)cc1)c1nc2ccccc2[nH]1	none
COc1ccc(-n2cnnc2SCc2cnc(-c3ccccc3)s2)cc1	ALR H2O2 inh 99
O=C(Nc1nc2c(s1)CCCC2)c1ccc(N2C(=O)CCC2=O)cc1	ALR H2O2 inh 96.8
CCN1CCN(C2=C(NS(=O)(=O)c3ccc(C)cc3)C(=O)c3ccccc3C2=O)CC1	PfM18AAP inh 31
CN(/N=C/c1cc([N+](=O)[O-])ccc1O)c1ccccc1	none
C[C@@H]1CN(C(=O)c2cc(COc3cccc(C(F)(F)F)c3)on2)C[C@H](C)O1	none
O=C(COC(=O)COc1cccc(Br)c1)Nc1ccc(F)cc1F	none (no result: ALR H2O2 inh, HCV NS3 hel inh, EBNA-1 inhibitor, PfM18AAP inh, core dimer inh)
CCOC(=O)NC1(NCc2ccccc2)Oc2ccccc2O1	PfM18AAP inh 54
Cc1cc(O)ccc1N=Cc1c(C(F)(F)F)[nH][nH]c1=O	ALR H2O2 inh 99
C=CCSc1nc(N)c(NC(=O)c2ccco2)c(=O)[nH]1	none (no result: HCV NS3 hel inh, PfM18AAP inh)
COC(=O)c1cc(C(=O)N2CCc3ccccc32)cc([N+](=O)[O-])c1	none
COc1ccc(C)cc1N1CC(C(=O)Nc2ccccc2C(=O)NC2CC2)CC1=O (stereo not given)	none (no result: HCV NS3 hel inh, EBNA-1 inhibitor, PfM18AAP inh, core dimer inh)
Cc1ccc(NC2CCCN(C(=O)CSc3ccncc3)C2)cc1C (stereo not given)	ALR H2O2 inh 98 (no result: ZTA counter, EBNA-1 inhibitor, core dimer inh)
COc1ccc(Nc2n[nH]c(N)c2C(N)=O)cc1	ALR H2O2 inh 99
O=C1CC(NNC(=O)c2ccccc2)C(=O)N1 (stereo not given)	none
S=C(c1c[nH]c2ccc(Br)cc12)N1CCOCC1	ALR H2O2 inh 99
CCOc1ccc(-c2nc(CSCC(=O)NCCCN3CCCC3=O)c(C)o2)cc1	ALR H2O2 inh 98.9
CCc1ccc(NC(=O)CSc2ccc(-c3ccco3)nn2)cc1	ALR H2O2 inh 98
COc1cc(CNCc2cccs2)ccc1OCc1cccs1	none
NNC(=O)c1ccc2[nH]c3c(c2c1)CCCC3	none (no result: ALR H2O2 inh)
COc1ccc(S(=O)(=O)N2CCC3(CC2)OCCN3S(=O)(=O)c2c(C)cc(C)cc2C)cc1	none (no result: HCV NS3 hel inh, PfM18AAP inh)
O=C(N/N=C/c1ccccc1O)c1cccc(C(F)(F)F)c1	none
O=[N+]([O-])c1ccc(Cc2ccccn2)c([N+](=O)[O-])c1	none (no result: HCV NS3 hel inh, PfM18AAP inh)
C[C@@H]1O[C@@H](O[C@@H]2C(=O)c3c(O)cc(O)cc3O[C@H]2c2ccc(O)c(O)c2)[C@H](O)[C@H](O)[C@H]1O	ALR H2O2 inh 99 (no result: HCV NS3 hel inh, EBNA-1 inhibitor, PfM18AAP inh, core dimer inh)
COc1cc(/C=N/NC(=O)C2CCN(CC(O)COCc3ccccc3)CC2)ccc1O (stereo not given)	ALR H2O2 inh 99
N#Cc1c(-c2ccco2)cc(-c2ccccn2)nc1N	core dimer inh 73.2
Cn1cccc1C(=O)OCC(=O)N1CCN(c2ccccc2)CC1	ALR H2O2 inh 98 (no result: ZTA counter, HCV NS3 hel inh, EBNA-1 inhibitor, PfM18AAP inh, core dimer inh)
COc1cccc(C2Nc3ccccc3NC3=C2C(=O)CC(C)(C)C3)c1OC (stereo not given)	ALR H2O2 inh 99
N#CC(C#N)=Cc1cc2ccccc2nc1N1CCOCC1	ALR H2O2 inh 95
CC1=CCC(/C=N\Nc2nnc3c(n2)[nH]c2ccccc23)CC1 (stereo not given)	PfM18AAP inh 36
CN(CC(=O)Nc1cccc(S(=O)(=O)NC2=NCCC2)c1)Cc1cccc(F)c1	none (no result: HCV NS3 hel inh, EBNA-1 inhibitor, PfM18AAP inh, core dimer inh)
O=C(NC(Cc1ccccc1)C(=O)O)/C(=C/c1ccc(Cl)cc1)NC(=O)c1ccco1 (stereo not given)	none
O=S(=O)(c1cccc(-c2cn3ccccc3n2)c1)N1CCCCC1	none
O=C(O)CCc1ccc(-c2cccs2)n1CCc1ccccc1	ALR H2O2 inh 99
CC(/C=C1\SC(=S)N(NC(=O)c2ccccc2C)C1=O)=C\c1ccccc1	none
